Experiment: Toxicity liver stage against HepG2, at 10uM
Assay type: cell-based
Parameters: test concentration 10 uM, cell line HepG2-A16-CD81EGFP
Conditions: human, HepG2-A16-CD81EGFP cells; read-out: INHIBITION
Summary of the method: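 Uninfected HepG2-A16-CD81EGFP cells, 3 × 10^3 per well, 1536-well, plated on prespotted compound at 10 μM final, parasite-free screening media added to match infected plates; puromycin 10 μM positive, DMSO 0.5% negative; run in parallel with 48 h PbLuc assay at 37 °C, 5% CO2; viability by CellTiter-Glo luminescence, normalized to controls.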

Compound | cytotoxicity at 10 µM
COc1nn(C)cc1C(=O)NCC1(O)CCOCC1 | -14.7%
CC(C)(C)C(=O)NCc1cnn2ccccc12 | -10.6%
CCN1C[C@@H]2CN(C(=O)C3CC=CC3)C[C@@H]2C1=O | 2.35%
CC1N(CC2CC2)C(=O)COC12CCN(C(=O)c1cnccn1)CC2 (configuration not stated) | -2.57%
CC(C)NC(=O)C1CCC2(CCN(c3ncccn3)CC2)CO1 (configuration not stated) | 0.442%
O=C(COc1coc(CN2CCCCC2)cc1=O)c1ccccc1 | 8.44%
Cc1noc([C@@]23CCO[C@@H]2CCN(C(=O)C2CCOCC2)C3)n1 | 1.68%
CC(=O)N1CC[C@H]2OCC[C@@]2(C(=O)NCc2ccco2)C1 | 0.253%
COc1cccc(S(=O)(=O)N2CCn3cnc(COCC4CC4)c3C2)c1 | -18.9%
CC(Cn1cc(Br)cn1)C(=O)Nc1ccn(C)n1 (configuration not stated) | -4.49%
CCNC(=O)[C@H]1CN(Cc2ccccc2)C[C@@H]1C(=O)c1ccccc1 | 3.08%
Cc1nn(C)c(C)c1-c1ccc(=O)n(C(C)C(=O)NCc2ccco2)n1 (configuration not stated) | 6.93%
c1cc(C2CN(C3CCCCC3)C2)n[nH]1 | 4.18%
CNC(=O)CCc1cc(C2CCN(c3cnccn3)CC2)nc(C)n1 | -4.65%
CNC(=O)CCc1cc(C)nc(C2CCN(C3CCCCC3)CC2)c1 | 4.54%
COc1ccccc1C1CNCCN1C(=O)c1ccc(F)cc1 (configuration not stated) | 0.57%
Nc1nccc(C2CCN(CCO)C2)n1 (configuration not stated) | 0.51%
CNc1cccc(C2CCCN(Cc3ncc[nH]3)C2)n1 (configuration not stated) | -18%
CC(=O)N1CCCC(c2ccccn2)C1 (configuration not stated) | -23.7%
NC(=O)C1(c2cnccn2)CCCN1Cc1cccc(Cl)c1 (configuration not stated) | -2.5%
CCOc1cccnc1C(=O)N1CCCN(c2nc(C)cs2)CC1 | 5.6%
O=C(Cc1cccc(F)c1F)NC1COc2ccccc2C1=O (configuration not stated) | 10.4%
Cc1cnn(CC(=O)Nc2cc(-n3nnnc3C3CC3)ccc2F)c1 | -5.46%

Compound | cytotoxicity at 10 µM
CCC(c1ccc(F)cc1)S(=O)(=O)CCO (configuration not stated) | -136%
COCCN(Cc1ccc(C)o1)C(=O)Nc1ncc(C)s1 | 10%
Cc1nsc(N2CCCN(C(=O)CCc3ccsc3)CC2)n1 | 3.8%
N#Cc1cccc(S(=O)(=O)N(CC2CCC2)c2cn[nH]c2)c1 | 10.9%
CCc1noc(C(C)N2CCCN(Cc3noc(C4CC4)n3)CC2)n1 (configuration not stated) | -6.87%
CC(CNC(=O)OC(C)(C)C)N(C)C(=O)COc1ccccc1C#N (configuration not stated) | 1.39%
O=C(NCCCn1cccn1)c1nc2ccccc2[nH]1 | -7.16%
CC(C)NC(=O)NC(C)c1nc(-c2ccccc2)cs1 (configuration not stated) | -11.1%
CC(C)CCC(=O)NCc1ccc(N2CCCCC2)cc1 | 7.89%
O=C(c1sccc1C1CC1)N1CCCN(c2cccnn2)CC1 | -8.67%
Cc1ccc(-n2cc(C(=O)N3CCn4c(C)nnc4C3)nn2)cc1 | -141%
CCOCC(=O)Nc1cc(C)cnc1OC | 4.04%
N#Cc1ccc(OCCn2cccn2)cc1 | 11.2%
COc1ccccc1-c1cc(NC(=O)COCC2CC2)[nH]n1 | -116%
CC(Cn1cccn1)NCCS(=O)(=O)c1ccccc1 (configuration not stated) | -3.63%
CCN(CCC(=O)OC)C(=O)c1cc(F)cc2[nH]cnc12 | -7.37%
COc1ccc(C(N)=O)cc1NCc1ncc(C(C)(C)C)o1 | -8.2%
CC(O)CN1CCC(CNCc2ccc(C#N)cc2)CC1 (configuration not stated) | 8.83%
COC(=O)CNC(=O)C12CCC(=O)N1c1cc(Cl)ccc1S2 (configuration not stated) | -0.748%
CCn1nc2c(cc1=O)CN(Cc1nc(N)c3ccccc3n1)CC2 | -5.59%
COCC(=O)N1CC(C(=O)NCC2CC2)C2(CCOCC2)C1 (configuration not stated) | -105%
Cc1noc([C@]23COC[C@H]2CN(C(=O)N2CCCC2)C3)n1 | -103%
Cn1cccc1C(=O)N1CCO[C@@H]2CN(Cc3ccco3)C[C@@H]2C1 | -97.3%

Compound | cytotoxicity at 10 µM
CNC(=O)NCC1CCC2(CCN(c3ncccn3)CC2)CO1 (configuration not stated) | -107%
O=C(c1ccno1)N1CCn2cc(CN3CCCCC3)nc2C1 | -77.2%
C[C@@H]1C[C@@H]2CCN(Cc3ccncc3)C[C@H]2O1 | -72.9%
O=C(c1cnccn1)N1CCN2C[C@H](Oc3cccnc3)C[C@H]2C1 | 4.62%
C[C@H]1C[C@@H]2CCN(Cc3ccccn3)C[C@H]2O1 | 5.66%
COC(C)(C)C(=O)N1Cc2cnc(C(C)(C)C)nc2C1 | -121%
COc1cccc(OCCc2cncc(C(N)=O)c2)c1 | -135%
CCC1CN(C(=O)c2cc(CN(C)CCc3ccccc3)on2)CCO1 (configuration not stated) | -4.12%
Cc1ccnc(N2CCCC(c3nccn3C(C)C)C2)n1 (configuration not stated) | -9.63%
Cc1nc(CN(C)Cc2csc(-c3cccs3)n2)co1 | -6.06%
Cc1oc(-c2cccc(F)c2F)nc1CN(C)CCC(C)(C)O | -4.47%
CCC(Nc1nc(C(C)C)nc2c1cnn2C)c1ccc(O)cc1 (configuration not stated) | -51.2%
Cc1nc(NCC(O)CN2CCCCCC2)c2c(C)noc2n1 (configuration not stated) | -5.78%
CCCN1CCCn2nc(CNC(=O)CC3CCS(=O)(=O)C3)cc2C1 (configuration not stated) | -2.1%
NC(=O)C1CCCN(c2ncnc3c2Cc2ccccc2OC3)C1 (configuration not stated) | -5.64%
CN1CCCN(c2cnn(Cc3ccc(C(C)(C)C)cc3)c(=O)c2)CC1 | 11.1%
CC(=O)NCCC1CCCCN1S(=O)(=O)c1cccc(Cl)c1 (configuration not stated) | -125%
Cc1nn(C)c(C)c1NC(=O)c1cccc(CN2C[C@H]3CC[C@@H](C2)N3)c1 | -0.277%
CCOc1ccc(Cl)cc1C(C(=O)O)N1CCC(CO)CC1 (configuration not stated) | 2.93%
CC(=O)NCCc1cn(-c2cc(F)ccc2C)cn1 | -1.47%
CC(C)c1nc(CN(C)Cc2ncccc2C(=O)O)cs1 | -15.3%
O=C(CCc1nc(Cl)n[nH]1)N[C@H]1CC[C@H]1NC1Cc2ccccc2C1 | -1.74%
O=C(NCCN1CCNC1=O)c1cnc(-c2cccnc2)nc1 | -0.885%

Compound | cytotoxicity at 10 µM
CC(C)c1ncc(S(C)(=O)=O)c(C2CCCNC2)n1 (configuration not stated) | -1.34%
COC(=O)CCC(=O)N1CCc2[nH]nc(-c3ccc(F)c(F)c3)c2C1 | 0.604%
Cc1ccc(CS(=O)(=O)CC(=O)NCCCOC(C)C)cc1 | -2.9%
COC(=O)C(NC(=O)CC(C)C)c1cc(F)ccc1F (configuration not stated) | -0.481%
COc1ccccc1CC(=O)NS(=O)(=O)c1ccc(C#N)cc1 | -10.4%
C1CC(c2noc(C3CC3)n2)N(Cc2nnc(C3CC3)o2)C1 (configuration not stated) | -5.83%
CC(=O)NC1CCCN(C(=O)NCCOc2ccc3c(c2)OCO3)C1 (configuration not stated) | -31%
CC(C)c1cc(C(=O)N2CCCC(n3cncn3)C2)n[nH]1 (configuration not stated) | -11.9%
O=C(CCc1c(F)cccc1F)N1CCCCC1Cn1cccn1 (configuration not stated) | -11.1%
CCn1cnnc1CNC(=O)N1CCN(CC(C)C)CC1 | 9.18%
CCOc1ncccc1C(=O)N(C)C1CCN(c2ccccn2)CC1 | -18.7%
Cc1ccoc1C(=O)N1CCCN(Cc2cnn(C)c2)CC1 | -11.1%
CCn1cc(CN2CCCN(C(=O)c3c(C)oc(C)c3C)CC2)cn1 | -8.89%
CCC(O)CN1CCN(C(=O)Cc2nc(-c3ccco3)oc2C)CC1 (configuration not stated) | -2.94%
Cc1nnc(NC(=O)CN2CCCC(Cn3cncn3)C2)s1 (configuration not stated) | 1.71%
Cc1cnn(CC2CN(CC(=O)N3CCc4ccccc43)CCO2)c1 (configuration not stated) | -0.77%
Cc1nc(C(=O)N2CCCC2c2c(C)nn(C)c2C)ccc1C#N (configuration not stated) | -6.16%
O=C(CCc1ccccc1F)NS(=O)(=O)c1ccc2c(c1)OCCCO2 | -3.2%
Cc1cc(C)n(C2CN(CC(=O)N3CCOCC3)C2)n1 | -3.2%
CCc1nc(C)c(C(=O)NCCN2CCC(C)CC2)s1 | -5.6%
CCN(Cc1ccc2c(c1)OCCO2)C(=O)NCc1nc(C)cs1 | 1.47%
Cc1nnc(N2CCC(CNC(=O)OC(C)(C)C)CC2)c(C#N)c1C | 2.6%
Cc1ccc(CN(CCN(C)C)Cc2ccnn2C2CCCCO2)o1 (configuration not stated) | 0.267%

Compound | cytotoxicity at 10 µM
Cc1cccc(CN2CCC(c3csc4nccn34)CC2)n1 | 1.54%
O=C(C1CN(Cc2ccsc2)Cc2ccnn2C1)N1CCCC1 (configuration not stated) | -6.93%
COCCC(=O)N1CC2(CCN(Cc3cccc(Cl)c3)CC2)C1 | 5.63%
CCN(CC)c1ncc2c(c1C(=O)O)CCN(C1CCOC1)C2 (configuration not stated) | 15.7%
O=C(NC1CC1)N1CCc2ncc(CN3CCOCC3)n2CC1 | -76.5%
C1CN(CC2CC2)C(COCC2CC2)c2nnn(CC3CC3)c21 (configuration not stated) | -3.66%
Cn1cnc2c1C(COCc1ccccc1)N(Cc1ccncc1)CC2 (configuration not stated) | -1.99%
Cc1ccc(CN2CCOC3(CCN(C(=O)N4CCCC4)CC3)C2)cc1 | 5.7%
CCOC1COC2(CCN(c3ccccn3)CC2)C1 (configuration not stated) | 3.77%
O=C(NCc1ccco1)[C@H]1COC[C@H]2CN(Cc3ccccn3)C[C@H]21 | -72.4%
Cc1cnnn1Cc1ncn2c1CN(Cc1cccs1)CCC2 | 3.58%
CC(C)OCc1ncn2c1CN(Cc1cccs1)CCC2 | 8.44%
CC(NCc1ccncc1)c1ccc(N2CCN(C)CC2)c(F)c1 (configuration not stated) | 27.8%
Cc1ccc(N2CC3(CCN(Cc4nccn4C)C3)CC2=O)s1 (configuration not stated) | -81.9%
c1cc(C2CC2)n2cnc(C3CN(Cc4nccs4)CCO3)c2c1 (configuration not stated) | 1.49%
O=C(CC1CC1)N1C[C@@H]2CCN(c3cnccn3)C[C@@H]2C1 | 5.03%
CCN1CCO[C@@H]2CN(S(=O)(=O)c3cccs3)CC[C@@H]2C1 | 4.82%
CN(C)Cc1noc2c1CN(Cc1ccsc1)CC2 | -2.88%
CC(c1ccccc1)n1cc2nc(N(C)C)[nH]cc-2c1=O (configuration not stated) | -25.5%
Cn1nc(Br)c2c(NCCN)ncnc21 | 20.2%
